Key:
Format in all cases: functional
[1] = system: UACC-62; assay: Cytotoxicity against human UACC62 cells assessed as cell growth at 50 uM by SRB assay; settings: read-out: Activity
[2] = system: MCF7; assay: Cytotoxicity against human MCF7 cells assessed as cell growth at 50 uM by SRB assay; settings: read-out: Activity
[3] = system: HOP-92; assay: Cytotoxicity against human HOP92 cells by SRB assay
How it was run: (§1)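 Measured in the NCI-60 human tumour cell line panel using five-dose testing. Growth was recorded at each dose for each cell line, and a GI50 was derived for each line.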

[4] = system: SNB-75; assay: Cytotoxicity against human SNB75 cells by SRB assay
How it was run: (§2)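 NCI-60 panel screen; 5-dose testing giving GI50 per cell line, plus a single 10 µM one-dose test. Method details not given beyond the NCI screen.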

[5] = system: LOX IMVI; assay: Cytotoxicity against human LOXIMVI cells by SRB assay; how it was run: as §2
[6] = system: M14; assay: Cytotoxicity against human M14 cells by SRB assay; how it was run: as §2
[7] = system: IGROV-1; assay: Cytotoxicity against human IGROV1 cells by SRB assay; how it was run: as §2
[8] = system: UO-31; assay: Cytotoxicity against human UO31 cells by SRB assay; how it was run: as §2
[9] = system: DU-145; assay: Cytotoxicity against human DU145 cells by SRB assay; how it was run: as §1
[10] = system: BT-549; assay: Cytotoxicity against human BT549 cells by SRB assay
[11] = system: HOP-62; assay: Cytotoxicity against human HOP62 cells assessed as cell growth at 0.005 uM by SRB assay; settings: read-out: Activity; how it was run: as §1
[12] = system: HCT-116; assay: Cytotoxicity against human HCT116 cells assessed as cell growth at 0.005 uM by SRB assay; settings: read-out: Activity; how it was run: as §1
[13] = system: HCT-15; assay: Cytotoxicity against human HCT15 cells assessed as cell growth at 0.005 uM by SRB assay; settings: read-out: Activity; how it was run: as §1
[14] = system: OVCAR-3; assay: Cytotoxicity against human OVCAR3 cells assessed as cell growth at 0.005 uM by SRB assay; settings: read-out: Activity
[15] = system: CAKI-1; assay: Cytotoxicity against human Caki1 cells assessed as cell growth at 0.005 uM by SRB assay; settings: read-out: Activity
[16] = system: UO-31; assay: Cytotoxicity against human UO31 cells assessed as cell growth at 0.005 uM by SRB assay; settings: read-out: Activity
[17] = system: PC-3; assay: Cytotoxicity against human PC3 cells assessed as cell growth at 0.005 uM by SRB assay; settings: read-out: Activity
[18] = system: MCF7; assay: Cytotoxicity against human MCF7 cells assessed as cell growth at 0.005 uM by SRB assay; settings: read-out: Activity
[19] = system: MDA-MB-231; assay: Cytotoxicity against human MDA-MB-231/ATCC cells assessed as cell growth at 0.005 uM by SRB assay; settings: read-out: Activity
[20] = Cytotoxicity against human Hs578T cells assessed as cell growth at 0.005 uM by SRB assay; settings: Hs-578T, read-out: Activity; how it was run: as §1
[21] = system: HOP-92; assay: Cytotoxicity against human HOP92 cells assessed as cell growth at 0.05 uM by SRB assay; settings: read-out: Activity; how it was run: as §1
[22] = system: NCI-H226; assay: Cytotoxicity against human NCI-H226 cells assessed as cell growth at 0.05 uM by SRB assay; settings: read-out: Activity
[23] = system: OVCAR-4; assay: Cytotoxicity against human OVCAR4 cells assessed as cell growth at 0.05 uM by SRB assay; settings: read-out: Activity
[24] = system: A498; assay: Cytotoxicity against human A498 cells assessed as cell growth at 0.05 uM by SRB assay; settings: read-out: Activity
[25] = system: DU-145; assay: Cytotoxicity against human DU145 cells assessed as cell growth at 0.05 uM by SRB assay; settings: read-out: Activity; how it was run: as §1
[26] = system: BT-549; assay: Cytotoxicity against human BT549 cells assessed as cell growth at 0.05 uM by SRB assay; settings: read-out: Activity
[27] = system: HL-60(TB); assay: Cytotoxicity against human HL-60(TB) cells assessed as cell growth at 0.5 uM by SRB assay; settings: read-out: Activity; how it was run: as §1
[28] = system: HOP-62; assay: Cytotoxicity against human HOP62 cells assessed as cell growth at 0.5 uM by SRB assay; settings: read-out: Activity; how it was run: as §1
[29] = system: SF-539; assay: Cytotoxicity against human SF539 cells assessed as cell growth at 0.5 uM by SRB assay; settings: read-out: Activity
[30] = system: SK-MEL-2; assay: Cytotoxicity against human SK-MEL-2 cells assessed as cell growth at 0.5 uM by SRB assay; settings: read-out: Activity
[31] = system: SK-MEL-28; assay: Cytotoxicity against human SK-MEL-28 cells assessed as cell growth at 0.5 uM by SRB assay; settings: read-out: Activity
[32] = Cytotoxicity against human NCI-ADR-RES cells assessed as cell growth at 0.5 uM by SRB assay; settings: read-out: Activity
[33] = system: SN12C; assay: Cytotoxicity against human SN12C cells assessed as cell growth at 0.5 uM by SRB assay; settings: read-out: Activity
[34] = system: HL-60(TB); assay: Cytotoxicity against human HL-60(TB) cells assessed as cell growth at 5 uM by SRB assay; settings: read-out: Activity; how it was run: as §1
[35] = system: 786-0; assay: Cytotoxicity against human 786-0 cells assessed as cell growth at 5 uM by SRB assay; settings: read-out: Activity
[36] = system: DU-145; assay: Cytotoxicity against human DU145 cells assessed as cell growth at 5 uM by SRB assay; settings: read-out: Activity; how it was run: as §1
[37] = system: MDA-MB-231; assay: Cytotoxicity against human MDA-MB-231/ATCC cells assessed as cell growth at 5 uM by SRB assay; settings: read-out: Activity
[38] = system: RPMI-8226; assay: Cytotoxicity against human RPMI8226 cells assessed as cell growth at 50 uM by SRB assay; settings: read-out: Activity
[39] = system: HOP-62; assay: Cytotoxicity against human HOP62 cells assessed as cell growth at 50 uM by SRB assay; settings: read-out: Activity; how it was run: as §1
[40] = system: NCI-H460; assay: Cytotoxicity against human NCI-H460 cells assessed as cell growth at 50 uM by SRB assay; settings: read-out: Activity
[41] = system: NCI-H522; assay: Cytotoxicity against human NCI-H522 cells assessed as cell growth at 50 uM by SRB assay; settings: read-out: Activity
[42] = system: COLO 205; assay: Cytotoxicity against human COLO205 cells assessed as cell growth at 50 uM by SRB assay; settings: read-out: Activity
[43] = read-out: LC50 (the source's name)
[44] = read-out: pLC50 (the source's name) (converted)

COc1cc([C@@H]2c3cc4c(cc3[C@@H](NC(=O)CN3CCN(CCCCCCN5CCN(CC(=O)N[C@@H]6c7cc8c(cc7[C@@H](c7cc(OC)c(O)c(OC)c7)[C@H]7C(=O)OC[C@@H]76)OCO8)CC5)CC3)[C@H]3COC(=O)[C@H]23)OCO4)cc(OC)c1O
growth at 50 µM [1]: -5% | growth at 50 µM [2]: 7% | GI50 ([3]; read-out: GI50): 1.55 µM | CC50 [3, 43]: > 50 µM | TGI ([3]; read-out: TGI): > 50 µM | GI50 ([3]; read-out: pGI50 (converted)): 1.55 µM | CC50 [3, 44]: > 50.1 µM | TGI ([3]; read-out: pTGI (converted)): > 50.1 µM | GI50 ([4]; read-out: GI50): 0.957 µM | CC50 [4, 43]: > 50 µM | TGI ([4]; read-out: TGI): 12.8 µM | GI50 ([4]; read-out: pGI50 (converted)): 0.955 µM | CC50 [4, 44]: > 50.1 µM | TGI ([4]; read-out: pTGI (converted)): 12.9 µM | GI50 ([5]; read-out: GI50): 0.966 µM | CC50 [5, 43]: > 50 µM | TGI ([5]; read-out: TGI): 28 µM | GI50 ([5]; read-out: pGI50 (converted)): 0.977 µM | CC50 [5, 44]: > 50.1 µM | TGI ([5]; read-out: pTGI (converted)): 28.2 µM | GI50 ([6]; read-out: GI50): 2.31 µM | CC50 [6, 43]: > 50 µM | TGI ([6]; read-out: TGI): 22.1 µM | GI50 ([6]; read-out: pGI50 (converted)): 2.29 µM | CC50 [6, 44]: > 50.1 µM | TGI ([6]; read-out: pTGI (converted)): 21.9 µM | GI50 ([7]; read-out: GI50): 40 µM | CC50 [7, 43]: > 50 µM | TGI ([7]; read-out: TGI): > 50 µM | GI50 ([7]; read-out: pGI50 (converted)): 39.8 µM | CC50 [7, 44]: > 50.1 µM | TGI ([7]; read-out: pTGI (converted)): > 50.1 µM | GI50 ([8]; read-out: GI50): > 50 µM | CC50 [8, 43]: > 50 µM | TGI ([8]; read-out: TGI): > 50 µM | GI50 ([8]; read-out: pGI50 (converted)): > 50.1 µM | CC50 [8, 44]: > 50.1 µM | TGI ([8]; read-out: pTGI (converted)): > 50.1 µM | GI50 ([9]; read-out: GI50): 1.66 µM | CC50 [9, 43]: > 50 µM | TGI ([9]; read-out: TGI): > 50 µM | GI50 ([9]; read-out: pGI50 (converted)): 1.66 µM | CC50 [9, 44]: > 50.1 µM | TGI ([9]; read-out: pTGI (converted)): > 50.1 µM | GI50 ([10]; read-out: GI50): 0.757 µM | CC50 [10, 43]: > 50 µM | TGI ([10]; read-out: TGI): 4.24 µM | GI50 ([10]; read-out: pGI50 (converted)): 0.759 µM | CC50 [10, 44]: > 50.1 µM | TGI ([10]; read-out: pTGI (converted)): 4.27 µM | growth at 0.005 µM [11]: 95% | growth at 0.005 µM [12]: 93% | growth at 0.005 µM [13]: 90% | growth at 0.005 µM [14]: 110% | growth at 0.005 µM [15]: 89% | growth at 0.005 µM [16]: 94% | growth at 0.005 µM [17]: 93% | growth at 0.005 µM [18]: 80% | growth at 0.005 µM [19]: 103% | growth at 0.005 µM [20]: 95% | growth at 0.05 µM [21]: 82% | growth at 0.05 µM [22]: 87% | growth at 0.05 µM [23]: 89% | growth at 0.05 µM [24]: 96% | growth at 0.05 µM [25]: 103% | growth at 0.05 µM [26]: 87% | growth at 0.5 µM [27]: 60% | growth at 0.5 µM [28]: 98% | growth at 0.5 µM [29]: 71% | growth at 0.5 µM [30]: 105% | growth at 0.5 µM [31]: 91% | growth at 0.5 µM [32]: 106% | growth at 0.5 µM [33]: 78% | growth at 5 µM [34]: 6% | growth at 5 µM [35]: 40% | growth at 5 µM [36]: 14% | growth at 5 µM [37]: 79% | growth at 50 µM [38]: -13% | growth at 50 µM [39]: -22% | growth at 50 µM [40]: -28% | growth at 50 µM [41]: -16% | growth at 50 µM [42]: -3%

From ChEMBL document CHEMBL3588757, “Structure-based design, synthesis and biological testing of piperazine-linked bis-epipodophyllotoxin etoposide analogs” (Bioorg Med Chem, 2015)
